One block for each compound: values may come before it.
Experiments:
[1] = target: T1, Amine oxidase [flavin-containing] A (Rattus norvegicus, UniProt P21396); assay: Inhibitory activity against Monoamine oxidase A at 1 uM
T1 sequence (P21396 whole entry): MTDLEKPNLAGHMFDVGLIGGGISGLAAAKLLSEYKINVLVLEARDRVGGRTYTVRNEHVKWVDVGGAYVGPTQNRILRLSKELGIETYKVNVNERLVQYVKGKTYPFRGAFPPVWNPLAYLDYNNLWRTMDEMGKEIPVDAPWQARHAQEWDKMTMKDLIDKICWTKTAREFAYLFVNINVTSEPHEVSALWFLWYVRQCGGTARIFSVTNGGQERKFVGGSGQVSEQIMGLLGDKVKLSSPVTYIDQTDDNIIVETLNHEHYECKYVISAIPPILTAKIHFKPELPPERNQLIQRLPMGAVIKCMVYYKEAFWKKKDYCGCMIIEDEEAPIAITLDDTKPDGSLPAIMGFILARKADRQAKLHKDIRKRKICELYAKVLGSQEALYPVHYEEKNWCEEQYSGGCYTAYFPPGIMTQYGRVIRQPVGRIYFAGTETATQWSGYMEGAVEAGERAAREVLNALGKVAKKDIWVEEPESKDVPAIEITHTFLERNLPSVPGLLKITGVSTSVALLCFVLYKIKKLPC
Procedure, shortened: (§1)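 Rat brain mitochondrial MAO extract preincubated with inhibitor 15 min at 37 °C in 50 mM potassium phosphate pH 7.4. [3H]serotonin added at 0.2 μM final, then 20 min incubation. Pargyline 2 mM blanks. Stopped with HCl, products extracted into ethyl acetate/toluene and counted radiometrically. Triplicates; IC50 from mean % inhibition vs log concentration.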

[2] = target: T1, Amine oxidase [flavin-containing] A; assay: Inhibitory concentration against rat brain mitochondrial monoamine oxidase A; procedure, shortened: as §1
[3] = target: T1, Amine oxidase [flavin-containing] A; assay: Inhibition of the enzyme Monoamine oxidase A which was not completely reverserved after 24 hr of dialysis
Procedure, shortened: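 Reversibility: MAO extract preincubated with or without inhibitor 15 min at 37 °C, in duplicate, then dialysed 24 h at 4 °C with shaking against 0.1 M potassium phosphate pH 7.4, 5% sucrose, 1 mM dithiothreitol, buffer changed ca. 3 and 19 h. Undialysed portions held at 4 °C; both assayed together for MAO activity.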

[4] = target: T2, Amine oxidase [flavin-containing] B (Rattus norvegicus, UniProt P19643); assay: Inhibitory activity against rat brain mitochondrial Monoamine oxidase B at 0.003 uM
T2 sequence (P19643 whole entry): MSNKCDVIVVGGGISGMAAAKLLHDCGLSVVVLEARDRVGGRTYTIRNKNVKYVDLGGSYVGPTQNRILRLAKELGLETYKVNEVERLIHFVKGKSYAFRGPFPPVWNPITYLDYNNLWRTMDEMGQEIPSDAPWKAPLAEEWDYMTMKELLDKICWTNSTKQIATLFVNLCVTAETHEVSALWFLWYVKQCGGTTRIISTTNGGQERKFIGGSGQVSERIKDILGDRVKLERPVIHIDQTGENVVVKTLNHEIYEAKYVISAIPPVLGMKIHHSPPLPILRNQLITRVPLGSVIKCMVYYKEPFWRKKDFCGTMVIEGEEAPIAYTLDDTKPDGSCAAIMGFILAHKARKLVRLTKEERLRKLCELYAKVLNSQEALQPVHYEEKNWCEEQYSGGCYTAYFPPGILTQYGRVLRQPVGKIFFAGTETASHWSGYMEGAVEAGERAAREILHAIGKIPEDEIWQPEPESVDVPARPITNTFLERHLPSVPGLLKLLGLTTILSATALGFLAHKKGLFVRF
Procedure, shortened: as §1, with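 “[14C]phenethylamine” for “[3H]serotonin”, “10” for “0.2”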

[5] = target: T2, Amine oxidase [flavin-containing] B; assay: Inhibitory activity against rat brain mitochondrial Monoamine oxidase B; NS=not significant at 0.001 uM
Procedure, shortened: as §1, with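 “[14C]phenethylamine” for “[3H]serotonin”, “10” for “0.2”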

[6] = target: T1, Amine oxidase [flavin-containing] A; assay: Inhibitory concentration against Monoamine oxidase A
Procedure, shortened: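 Rat brain mitochondrial MAO extract was preincubated ± inhibitor 15 min at 37 °C in 50 mM potassium phosphate (pH 7.4), then given [3H]serotonin at 0.2 μM final for 20 min. Blanks contained 2 mM pargyline. Products went into ethyl acetate/toluene for scintillation counting. Triplicates per concentration; IC50 extrapolated from mean % inhibition vs log concentration plots.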

[7] = target: T2, Amine oxidase [flavin-containing] B; assay: Inhibitory activity against Monoamine oxidase B at 1 uM
Procedure, shortened: as §1, with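 “[14C]phenethylamine” for “[3H]serotonin”, “10” for “0.2”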

[8] = target: T2, Amine oxidase [flavin-containing] B; assay: Inhibitory activity against rat brain mitochondrial Monoamine oxidase B at 0.03 uM
Procedure, shortened: as §1, with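 “[14C]phenethylamine” for “[3H]serotonin”, “10” for “0.2”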

[9] = target: T2, Amine oxidase [flavin-containing] B; assay: Inhibitory activity against rat brain mitochondrial Monoamine oxidase B at 3 uM
Procedure, shortened: as §1, with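 “[14C]phenethylamine” for “[3H]serotonin”, “10” for “0.2”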

[10] = target: T1, Amine oxidase [flavin-containing] A; assay: Inhibitory concentration against rat brain mitochondrial Monoamine oxidase A at 3 uM; procedure, shortened: as §1
[11] = target: T2, Amine oxidase [flavin-containing] B; assay: Inhibitory activity against rat brain mitochondrial Monoamine oxidase B at 0.5 uM
Procedure, shortened: as §1, with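 “[14C]phenethylamine” for “[3H]serotonin”, “10” for “0.2”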

[12] = target: T1, Amine oxidase [flavin-containing] A; assay: Inhibition of the enzyme Monoamine oxidase A which was not completely reverserved after 24 hr of dialysis after 25 mg/kg po administration *; type: organism-based; set-up: dose 25 mg/kg, route oral; details: in vivo
[13] = target: T2, Amine oxidase [flavin-containing] B; assay: Inhibitory activity against rat brain mitochondrial Monoamine oxidase B; NS=not significant ta 1 uM
Procedure, shortened: as §1, with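 “[14C]phenethylamine” for “[3H]serotonin”, “10” for “0.2”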

[14] = target: T2, Amine oxidase [flavin-containing] B; assay: Inhibitory activity against rat brain mitochondrial Monoamine oxidase B at 50 uM
Procedure, shortened: as §1, with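 “[14C]phenethylamine” for “[3H]serotonin”, “10” for “0.2”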

[15] = target: T2, Amine oxidase [flavin-containing] B; assay: Inhibitory activity against rat brain mitochondrial Monoamine oxidase B at 0.2 uM
Procedure, shortened: as §1, with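 “[14C]phenethylamine” for “[3H]serotonin”, “10” for “0.2”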

[16] = target: T2, Amine oxidase [flavin-containing] B; assay: Inhibitory activity against rat brain mitochondrial Monoamine oxidase B 0.1(uM)
Procedure, shortened: as §1, with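 “[14C]phenethylamine” for “[3H]serotonin”, “10” for “0.2”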

[17] = target: T1, Amine oxidase [flavin-containing] A; assay: Inhibition of the enzyme MAO A which was not completely reverserved after 24 hr of dialysis after po administration to rat (brain); type: organism-based; details: in vivo
[18] = target: T1, Amine oxidase [flavin-containing] A; assay: Inhibitory concentration against rat brain mitochondrial Monoamine oxidase A at <5 uM; procedure, shortened: as §1
[19] = target: T2, Amine oxidase [flavin-containing] B; assay: Inhibitory activity against rat brain mitochondrial Monoamine oxidase B
Procedure, shortened: as §1, with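 “[14C]phenethylamine” for “[3H]serotonin”, “10” for “0.2”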

[20] = target: T1, Amine oxidase [flavin-containing] A; assay: Inhibitory activity against rat brain mitochondrial Monoamine oxidase A (Expt 2)
[21] = target: T1, Amine oxidase [flavin-containing] A; assay: Inhibitory concentration against rat brain mitochondrial Monoamine oxidase A (Expt 1); procedure, shortened: as §1
[22] = target: T2, Amine oxidase [flavin-containing] B; assay: Inhibitory activity against rat brain mitochondrial Monoamine oxidase B;NS=not significant at 0.1 uM
Procedure, shortened: as §1, with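 “[14C]phenethylamine” for “[3H]serotonin”, “10” for “0.2”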

[23] = target: T1, Amine oxidase [flavin-containing] A; assay: Inhibition of the enzyme Monoamine oxidase A which was not completely reverserved after 24 hr of dialysis after 20 mg/kg po administration; type: organism-based; set-up: dose 20 mg/kg, route oral; details: in vivo
[24] = target: T2, Amine oxidase [flavin-containing] B; assay: Inhibitory activity against Monoamine oxidase B; NS=not significant at 0.001 uM
Procedure, shortened: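 Rat brain mitochondrial MAO extract preincubated with or without inhibitor 15 min at 37 °C in 50 mM potassium phosphate, pH 7.4. [14C]phenethylamine was then added to 10 μM final and incubated 20 min. Blanks contained 2 mM pargyline. Products were extracted into ethyl acetate/toluene and counted by scintillation. Triplicates at each inhibitor concentration; mean percent inhibition.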

[25] = target: T2, Amine oxidase [flavin-containing] B; assay: Inhibitory activity against rat brain mitochondrial Monoamine oxidase B;NS=not significant at 1 uM
Procedure, shortened: as §1, with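 “[14C]phenethylamine” for “[3H]serotonin”, “10” for “0.2”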

[26] = target: T2, Amine oxidase [flavin-containing] B; assay: Inhibitory activity against rat brain mitochondrial Monoamine oxidase B at 0.0 uM
Procedure, shortened: as §1, with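 “[14C]phenethylamine” for “[3H]serotonin”, “10” for “0.2”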

[27] = target: T2, Amine oxidase [flavin-containing] B; assay: Inhibitory activity against rat brain mitochondrial Monoamine oxidase B; NS=not significant at 1 uM
Procedure, shortened: as §1, with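 “[14C]phenethylamine” for “[3H]serotonin”, “10” for “0.2”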

[28] = target: T1, Amine oxidase [flavin-containing] A; assay: Inhibitory concentration against rat brain mitochondrial Monoamine oxidase A at 0.5 uM; procedure, shortened: as §1
[29] = target: T2, Amine oxidase [flavin-containing] B; assay: Inhibitory activity against rat brain mitochondrial Monoamine oxidase B at 0.1 uM
Procedure, shortened: as §1, with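 “[14C]phenethylamine” for “[3H]serotonin”, “10” for “0.2”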

Compound: CCCOc1ccc2c(c1)C(=O)c1ccc(-c3nnn(C)n3)cc1S2(=O)=O
IC50 [2]: 2 nM
Reversible [3]: 0%
inhibition at 0.003 µM [4]: -13%

Compound: CN(C)c1ccc2c(c1)C(=O)c1ccc(C3=NCCN3)cc1S2(=O)=O
IC50 [2]: 20 nM
Reversible [3]: 21%
inhibition at 0.03 µM [8]: 8%

Compound: COc1nc(-c2ccc3c(c2)S(=O)(=O)c2ccccc2C3=O)no1
IC50 [2]: 80 nM
inhibition at 0.5 µM [11]: 23%

Compound: Cn1nnc(-c2ccc3c(c2)S(=O)(=O)c2ccccc2O3)n1
IC50 [2]: 2 nM
inhibition at 50 µM [14]: 10%

Compound: O=C1c2cc(N3CCSCC3)ccc2S(=O)(=O)c2cc(C3=NCCN3)ccc21
IC50 [2]: 20 nM
inhibition at 0.2 µM [15]: 10%

Compound: O=S1(=O)c2cc(C3=NCCN3)ccc2Oc2ccc(C3=NCCN3)cc21
% inhibition [16]: 5%

Compound: CCCOc1ccc2c(c1)C(=O)c1ccc(C3=NCCN3)cc1S2(=O)=O
IC50 [20]: 9 nM
IC50 [21]: 40 nM
Reversible [3]: 2%
IC50 [22]: Not Active

Compound: Cc1nnc(-c2ccc3c(c2)OOc2ccccc2C3=O)o1
IC50 [6]: 2 nM
Reversible [23]: 12%
Inhibition [24]: Not Active

Compound: O=C1c2cc(NCCO)ccc2S(=O)(=O)c2cc(C3=NCCN3)ccc21
IC50 [2]: 40 nM
IC50 [25]: Not Active

Compound: CCCNc1ccc2c(c1)C(=O)c1ccc(C3=NCCN3)cc1S2(=O)=O
IC50 [2]: 20 nM
Reversible [3]: 0%
Inhibition [26]: 4%

Compound: CC(C)(C)c1ccc2c(c1)C(=O)c1ccc(C3=NCCN3)cc1S2(=O)=O
IC50 [2]: 800 nM
Reversible [3]: 56%
IC50 [27]: Not Active

Further lines, results first:

inhibition at 1 µM [1]: 30%
Compound: c1ccc2c(c1)cc(C1=NCCN1)c1ccccc12

IC50 [2]: 2 nM
Reversible [3]: 10%
IC50 [5]: Not Active
Compound: Cc1ccc2c(c1)C(=O)c1ccc(-c3nnc(C)o3)cc1S2(=O)=O

IC50 [6]: 300 nM
inhibition at 1 µM [7]: 31%
Compound: c1ccc2c(c1)Sc1ccc(C3=NCCN3)cc1S2

inhibition at 3 µM [9]: 38%
inhibition at 3 µM [10]: 33%
Compound: c1ccc2c(c1)[nH]c1cc(C3=NCCN3)ccc12

IC50 [2]: 2 nM
Reversible [12]: 33%
IC50 [13]: Not Active
Compound: Cc1nnc(-c2ccc3c(c2)S(=O)(=O)c2ccccc2C3=O)o1

IC50 [2]: 70 nM
Reversible [17]: 60%
inhibition at 0.2 µM [15]: 3%
Compound: O=C1c2cc(Cl)ccc2S(=O)(=O)c2cc(C3=NCCN3)ccc21

Inhibition [18]: 44%
Inhibition [19]: 10%
Compound: O=C1c2ccccc2S(=O)(=O)c2cc(-c3ncc[nH]3)ccc21

inhibition at 0.5 µM [28]: 7%
inhibition at 0.1 µM [29]: 7%
Compound: O=C1c2ccccc2S(=O)(=O)c2cc(-c3nnc(C(F)(F)F)o3)ccc21
